Measurements from different studies.
Each line is one published result; the experiments were not run side by side. pIC50, pKi: −log10 of the molar value.
Target: Carbonic anhydrase 2 (CA2, Homo sapiens, UniProt P00918)
Effect on: enzyme activity
Mode: inhibitor

| SMILES | method | pH | measurement | value |
| --- | --- | --- | --- | --- |
| COc1ccc(NC(=S)N/N=C/c2ccc(N3CCC(O)CC3)cc2)cc1 | absorbance | – | pIC50 | 6.24 |
| NS(=O)(=O)c1nnc(NC(=O)CCCC2CCCCC2)s1 | stopped-flow | – | pKi | 8.06 |
| OC1CCN(c2ccc(/C=N/NC(=S)Nc3ccc(F)cc3)cc2)CC1 | absorbance | – | pIC50 | 6.59 |
| Cc1cncc(CN2CCC(=C3c4ccc(Cl)cc4CCc4cccnc43)CC2)c1 | absorbance | pH 7.4 | pIC50 | 4.84 |
| NS(=O)(=O)c1nnc(NC(=O)CCc2ccc(F)cc2)s1 | stopped-flow | – | pKi | 8.44 |
| OC(Cn1cncn1)(Cn1cncn1)c1ccc(F)cc1F | absorbance | pH 7.4 | pIC50 | 4.90 |
| CC(C)(C)CCC(=O)Nc1nnc(S(N)(=O)=O)s1 | stopped-flow | – | pKi | 7.99 |
| NS(=O)(=O)c1ccc(Nc2nc(-c3cc4cc(Br)ccc4oc3=O)cs2)c(Br)c1 | absorbance | – | pIC50 | 5.23 |
| CN(C/C=C/C#CC(C)(C)C)Cc1cccc2ccccc12 | absorbance | pH 7.4 | pIC50 | 4.49 |
| CC1CCCCC1CC(=O)Nc1nnc(S(N)(=O)=O)s1 (stereo not drawn) | stopped-flow | – | pKi | 7.53 |
| CN(C)CCC(c1ccccc1)c1ccccn1 (stereo not drawn) | absorbance | pH 7.4 | pIC50 | 4.65 |
| OC1CCN(c2ccc(/C=N/NC(=S)Nc3ccccc3)cc2)CC1 | absorbance | – | pIC50 | 6.30 |
| NCCCC(=O)Nc1nnc(S(N)(=O)=O)s1 | stopped-flow | – | pKi | 7.18 |
| OC1CCN(c2ccc(/C=N/NC(=S)NCc3ccccc3)cc2)CC1 | absorbance | – | pIC50 | 6.30 |
| COc1ccc2oc(=O)c(-c3csc(Nc4ccc(C(=O)O)cc4)n3)cc2c1 | absorbance | – | pIC50 | 5.34 |
